What was measured:
Format in all cases: functional
[1] = system: Staphylococcus aureus; assay: Antimicrobial activity against Staphylococcus aureus at 20 ug/8 mm disk at pH 7 by agar diffusion method
How it was run: (§1)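 Agar disk diffusion against S. aureus. Samples dissolved at 1 mg/mL in CH2Cl2/MeOH (95:5 v/v), plus a 10-fold dilution in the same vehicle; 20 µL of each applied to 8 mm paper disks and air-dried 30 min. Disks placed on S. aureus-seeded agar at pH 7 and pH 8, incubated overnight at 35 °C. Read-out: inhibition zone diameter (mm).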

[2] = system: Staphylococcus aureus; assay: Antimicrobial activity against Staphylococcus aureus at 2 ug/8 mm disk at pH 8 by agar diffusion method; how it was run: as §1
[3] = system: Staphylococcus aureus; assay: Antimicrobial activity against Staphylococcus aureus at 20 ug/8 mm disk at pH 8 by agar diffusion method; how it was run: as §1
[4] = system: Staphylococcus aureus; assay: Antimicrobial activity against Staphylococcus aureus at 2 ug/8 mm disk at pH 7 by agar diffusion method; how it was run: as §1

SMILES: COC[C@H]1O[C@@H](O[C@@H]2OC[C@@H]3O[C@@]4(OC[C@@H](OC(=O)c5c(C)cc(O)cc5O)[C@@H]5OCO[C@H]54)O[C@H]3[C@H]2O)[C@@H](OC)[C@@H](O)[C@@H]1O[C@@H]1O[C@H](C)[C@H](OC)[C@H](O[C@@H]2O[C@H](C)[C@H]3O[C@]4(C[C@@H](O)[C@H](O[C@H]5C[C@@H](O[C@H]6C[C@](C)([N+](=O)[O-])[C@@H](OC)[C@H](C)O6)[C@H](OC(=O)c6c(C)cc(O)c(Cl)c6O)[C@@H](C)O5)[C@@H](C)O4)O[C@]3(C)[C@@H]2O)[C@H]1O
- inhibition zone (IZ) [1]: 22 mm
- inhibition zone (IZ) [2]: 16 mm
- inhibition zone (IZ) [3]: 18 mm
- inhibition zone (IZ) [4]: 17 mm

SMILES: COC[C@H]1O[C@@H](O[C@@H]2OC[C@@H]3O[C@@]4(OC[C@@H](OC(=O)c5c(C)cc(O)cc5O)[C@@H]5OCO[C@H]54)O[C@H]3[C@H]2O)[C@@H](OC)[C@@H](O)[C@@H]1O[C@@H]1O[C@H](C)[C@H](OC)[C@H](O[C@@H]2O[C@H](C)[C@H]3O[C@]4(C[C@@H](O)[C@H](O[C@H]5C[C@@H](O[C@H]6C[C@](C)([N+](=O)[O-])[C@@H](OC)[C@H](C)O6)[C@H](OC(=O)c6c(C)c(Cl)c(O)c(Cl)c6OC)[C@@H](C)O5)[C@@H](C)O4)O[C@]3(C)[C@@H]2O)[C@H]1O [EVERNIMICIN]
- inhibition zone (IZ) [1]: 26 mm
- inhibition zone (IZ) [2]: 19 mm
- inhibition zone (IZ) [3]: 21 mm
- inhibition zone (IZ) [4]: 23 mm

SMILES: COC[C@H]1O[C@@H](O[C@@H]2OC[C@@H]3O[C@@]4(OC[C@@H](OC(=O)c5c(C)cc(O)cc5O)[C@@H]5OCO[C@H]54)O[C@H]3[C@H]2O)[C@@H](OC)[C@@H](O)[C@@H]1O[C@@H]1O[C@H](C)[C@H](OC)[C@H](O[C@@H]2O[C@H](C)[C@H]3O[C@]4(C[C@@H](O)[C@H](O[C@H]5C[C@@H](O[C@H]6C[C@](C)([N+](=O)[O-])[C@@H](OC)[C@H](C)O6)[C@H](OC(=O)c6c(C)cc(O)c(Cl)c6OC)[C@@H](C)O5)[C@@H](C)O4)O[C@]3(C)[C@@H]2O)[C@H]1O
- inhibition zone (IZ) [1]: 20 mm
- inhibition zone (IZ) [2]: 16 mm
- inhibition zone (IZ) [3]: 17 mm
- inhibition zone (IZ) [4]: 17 mm

SMILES: COC[C@H]1O[C@@H](O[C@@H]2OC[C@@H]3O[C@@]4(OC[C@@H](OC(=O)c5c(C)cc(O)cc5O)[C@@H]5OCO[C@H]54)O[C@H]3[C@H]2O)[C@@H](OC)[C@@H](O)[C@@H]1O[C@@H]1O[C@H](C)[C@H](OC)[C@H](O[C@@H]2O[C@H](C)[C@H]3O[C@]4(C[C@@H](O)[C@H](O[C@H]5C[C@@H](O[C@H]6C[C@](C)([N+](=O)[O-])[C@@H](O)[C@H](C)O6)[C@H](OC(=O)c6c(C)c(Cl)c(O)c(Cl)c6OC)[C@@H](C)O5)[C@@H](C)O4)O[C@]3(C)[C@@H]2O)[C@H]1O
- inhibition zone (IZ) [1]: 23 mm
- inhibition zone (IZ) [2]: 18 mm
- inhibition zone (IZ) [3]: 20 mm
- inhibition zone (IZ) [4]: 20 mm

SMILES: COC[C@H]1O[C@@H](O[C@@H]2OC[C@@H]3O[C@@]4(OC[C@@H](OC(=O)c5c(C)cc(O)cc5O)[C@@H]5OCO[C@H]54)O[C@H]3[C@H]2O)[C@@H](OC)[C@@H](O)[C@@H]1O
- inhibition zone (IZ) [1]: 10 mm
- inhibition zone (IZ) [2]: 8 mm
- inhibition zone (IZ) [3]: 8 mm
- inhibition zone (IZ) [4]: 8 mm

SMILES: COC[C@H]1O[C@@H](O[C@@H]2OC[C@@H]3O[C@@]4(OC[C@@H](OC(=O)c5c(C)cc(O)cc5O)[C@H](OC=O)[C@H]4O)O[C@H]3[C@H]2O)[C@@H](OC)[C@@H](O)[C@@H]1O[C@@H]1O[C@H](C)[C@H](OC)[C@H](O[C@@H]2O[C@H](C)[C@H]3O[C@]4(C[C@@H](O)[C@H](O[C@H]5C[C@@H](O[C@H]6C[C@](C)([N+](=O)[O-])[C@@H](OC)[C@H](C)O6)[C@H](OC(=O)c6c(C)c(Cl)c(O)c(Cl)c6OC)[C@@H](C)O5)[C@@H](C)O4)O[C@]3(C)[C@@H]2O)[C@H]1O
- inhibition zone (IZ) [1]: 21 mm
- inhibition zone (IZ) [2]: 15 mm
- inhibition zone (IZ) [3]: 18 mm
- inhibition zone (IZ) [4]: 17 mm

Reference: ChEMBL document CHEMBL1150669, “Isolation and characterization of novel oligosaccharides related to Ziracin” (2002)
